One experiment has as its system Candida albicans. Put plainly: Antifungal activity against Candida albicans. It is filed as functional, organism-based. In a few lines:
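Candida albicans tested by resazurin microplate assay, with IC50 in µg/mL.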

The next experiment has as its system KB. As to the kind of experiment: Cytotoxicity against human KB cells by resazurin microplate assay. It is filed as functional, cell-based. In a few lines:
(§1)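 Resazurin microplate assay on KB (oral human epidermoid carcinoma), MCF-7 (human breast cancer) and NCI-H187 (human small-cell lung cancer) cells, with IC50 in µg/mL.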
For orientation: Alamar Blue is a resazurin reagent that responds to reducing activity.

In the next experiment the test system is MCF7. Put plainly: Cytotoxicity against human MCF7 cells by resazurin microplate assay. It is filed as functional, cell-based. In a few lines: as §1
A further experiment concerns NCI-H187. As to the kind of experiment: Cytotoxicity against human NCI-H187 cells by resazurin microplate assay. It is filed as functional, cell-based. The essentials: as §1
The next experiment relates to Vero. As to the kind of experiment: Cytotoxicity against african green monkey Vero cells by green fluorescent protein assay. Particulars: Chlorocebus sabaeus. It is filed as cell-based. In a few lines:
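Vero (African green monkey kidney fibroblast) cytotoxicity measured by green fluorescent protein (GFP)-based method.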

Experiment [1] relates to Plasmodium falciparum. As to the kind of experiment: Antimalarial activity against Plasmodium falciparum K1. It is filed as functional, organism-based. In a few lines:
(§2)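 Plasmodium falciparum strain K1 tested by microculture radioisotope technique, with IC50 in µg/mL.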

Experiment [2] has as its system Plasmodium falciparum. Put plainly: Antimalarial activity against Plasmodium falciparum K1 assessed as [G-3H]hypoxanthine uptake after 24 hrs by scintillation counting. It is filed as functional, organism-based. Particulars: K1, 24 h. The essentials: as §2

SMILES strings stand for the structures. ≈ marks a conversion by molar mass, not a printed value.

Usually IC50 stands for the point on the concentration scale where inhibition reaches its midpoint. As to `CO/C=C(/C(=O)OC)[C@H](C)[C@H](/C=C/c1ccccc1)OC`, the IC50 is 0.76 µg/mL (≈ 2.62 µM) in the experiment with Candida albicans; 5.48 µg/mL (≈ 18.9 µM) in the experiment on KB; over 50 µg/mL with MCF7; 15.1 µg/mL (≈ 52 µM) in the experiment on NCI-H187; 39.2 µg/mL (≈ 135 µM) with Vero; 3 µg/mL (≈ 10.3 µM) with Plasmodium falciparum [1].
With `CO\C=C(C(=O)OC)/C(C)=C(\C=C\c1ccc2c(c1)OC(C)(C)[C@@H](OCC=C(C)C)CO2)OC`, the IC50 with Plasmodium falciparum [2] came out at 0.03 µg/mL (≈ 0.0635 µM); in the experiment on Candida albicans, 0.5 µg/mL (≈ 1.06 µM); with KB, 14.3 µg/mL (≈ 30.3 µM); in the experiment with MCF7, 15.4 µg/mL (≈ 32.6 µM); in the experiment on NCI-H187 it was 0.36 µg/mL (≈ 0.762 µM); in the experiment on Vero, 24 µg/mL (≈ 50.7 µM).
With `O=C(O)c1ccc2c(c1)C=C/C(=C\Cl)CO2`, the IC50 with Plasmodium falciparum [2] was over 10 µg/mL; in the experiment with Candida albicans it was over 50 µg/mL; with KB it was 0.78 µg/mL (≈ 3.3 µM); with MCF7 it was over 50 µg/mL; in the experiment on NCI-H187, 11.7 µg/mL (≈ 49.3 µM); in the experiment on Vero, over 50 µg/mL.
Consider `NC(=O)c1ccc2c(c1)C=C/C(=C\Cl)CO2`, for which the IC50 is over 10 µg/mL in the experiment with Plasmodium falciparum [2]; over 50 µg/mL with Candida albicans; 12.1 µg/mL (≈ 51.6 µM) in the experiment on KB; over 50 µg/mL in the experiment with MCF7; over 50 µg/mL in the experiment on NCI-H187; over 50 µg/mL in the experiment with Vero.
`CO\C=C(C(=O)OC)/C(C)=C(\C=C\c1ccccc1)OC` [9-METHOXYSTROBILURIN A]: the IC50 with Plasmodium falciparum [2] worked out at 0.39 µg/mL (≈ 1.35 µM); in the experiment on Candida albicans, 0.06 µg/mL (≈ 0.208 µM); in the experiment with KB it was 1.39 µg/mL (≈ 4.82 µM); in the experiment with MCF7 it was 12.4 µg/mL (≈ 43.1 µM); in the experiment with NCI-H187, 1.57 µg/mL (≈ 5.44 µM); in the experiment on Vero, 21.3 µg/mL (≈ 73.8 µM).
`CO\C=C(C(=O)OC)/C(C)=C(\C=C\c1ccc(Cl)c(OC)c1)OC` [9-METHOXYSTROBILURIN B]: the IC50 stood at 0.3 µg/mL (≈ 0.85 µM) with Plasmodium falciparum [2]; 0.22 µg/mL (≈ 0.624 µM) with Candida albicans; 5.45 µg/mL (≈ 15.4 µM) in the experiment with KB; 4.86 µg/mL (≈ 13.8 µM) with MCF7; 0.4 µg/mL (≈ 1.13 µM) with NCI-H187; 7.91 µg/mL (≈ 22.4 µM) in the experiment on Vero.
On to `CO/C=C(/C(=O)OC)[C@H](C)[C@H](/C=C/c1ccc(Cl)c(OC)c1)OC` [(-)-OUDEMANSIN B], for which the IC50 in the experiment on Candida albicans amounted to 0.89 µg/mL (≈ 2.51 µM); in the experiment on KB it was 0.73 µg/mL (≈ 2.06 µM); in the experiment with MCF7 it was 27.8 µg/mL (≈ 78.5 µM); with NCI-H187, 0.02 µg/mL (≈ 0.0564 µM); with Vero it was 14.3 µg/mL (≈ 40.2 µM); in the experiment with Plasmodium falciparum [1], 0.4 µg/mL (≈ 1.13 µM).
Regarding `C[C@@H]1[C@H](O)[C@@H](C)/C=C/C=C/C=C/C=C/C=C/C=C/C=C/[C@H](O[C@@H]2O[C@H](C)[C@@H](O)[C@H](N)[C@@H]2O)C[C@@H]2O[C@](O)(C[C@@H](O)C[C@@H](O)[C@H](O)CC[C@@H](O)C[C@@H](O)CC(=O)O[C@H]1C)C[C@H](O)[C@H]2C(=O)O` [AMPHOTERICIN B], in the experiment on Candida albicans, the IC50 turned out to be 0.07 µg/mL (≈ 0.0758 µM).
On to `C[C@H]1[C@@H](O)O[C@@H]2O[C@@]3(C)CC[C@H]4[C@H](C)CC[C@@H]1[C@@]24OO3` [ARTENIMOL], for which the IC50 in the experiment on Plasmodium falciparum [2] was 0.0011 µg/mL (≈ 0.00387 µM).
Take `COc1cccc2c1C(=O)c1c(O)c3c(c(O)c1C2=O)C[C@@](O)(C(=O)CO)C[C@@H]3O[C@H]1C[C@H](N)[C@H](O)[C@H](C)O1` [DOXORUBICIN]: the values for the IC50 with KB, in the experiment on MCF7 and with NCI-H187 were 0.25 µg/mL (≈ 0.46 µM), 0.57 µg/mL (≈ 1.05 µM) and 0.04 µg/mL (≈ 0.0736 µM), respectively.
With `Cc1c2ccncc2c(C)c2c1[nH]c1ccccc12` [ELLIPTECINE], the figures for the half-inhibitory concentration (IC50) with KB, in the experiment on NCI-H187 and with Vero were 0.45 µg/mL (≈ 1.83 µM), 0.68 µg/mL (≈ 2.76 µM) and 1.18 µg/mL (≈ 4.79 µM), respectively.

These data come from ChEMBL document CHEMBL1157096, “Bioactive metabolites from cultures of basidiomycete Favolaschia tonkinensis” (J Nat Prod, 2010).
